Experimental data reported in publication PMC8943622 (Journal of Cerebral Blood Flow & Metabolism, 2021).
Values joined by “and” are separate entries in the source; they are usually repeats but may differ in a detail not shown here. Equal entries are not always repeated. Where two headings read alike, the source gives them in different places.

How the values were obtained:
MAGL [1] = assay: [18F]T-401 PET after JW642 pretreatment; type: in vivo, rhesus monkey (Macaca mulatta)
MAGL [2] = type: in vivo, rhesus monkey (Macaca mulatta); conditions: baseline; for VT mean: mean of three monkeys; for VT: M187
[3] = Radiometabolite analysis of [18F]T-401 in arterial plasma; type: in vivo, rhesus monkey; conditions: 30 min after injection; baseline and JW642 blockade
How it was run: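 Anaesthetised monkeys had 24 serial saphenous-artery samples taken over the 120 min scan. Plasma was separated at 15000 × g, 3 min, 4 °C. Samples from 2, 5, 10, 30, 60, 90 and 120 min went to HPLC (Atlantis T3, acetonitrile/H2O 40/60, 1.0 mL/min, 254 nm). Decay-corrected parent-to-total radioactivity came from peak areas. Blockade used i.v. test compound 0.01–0.3 mg/kg, 5 min before the radioligand, in one monkey.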

MAGL [4] = molecular target: T1, MAGL (Macaca mulatta, UniProt H9ESL3); assay: In vivo Scatchard plot analysis of baseline [18F]T-401 PET data; set-up: species or system rhesus monkey
T1 sequence (H9ESL3 1-303): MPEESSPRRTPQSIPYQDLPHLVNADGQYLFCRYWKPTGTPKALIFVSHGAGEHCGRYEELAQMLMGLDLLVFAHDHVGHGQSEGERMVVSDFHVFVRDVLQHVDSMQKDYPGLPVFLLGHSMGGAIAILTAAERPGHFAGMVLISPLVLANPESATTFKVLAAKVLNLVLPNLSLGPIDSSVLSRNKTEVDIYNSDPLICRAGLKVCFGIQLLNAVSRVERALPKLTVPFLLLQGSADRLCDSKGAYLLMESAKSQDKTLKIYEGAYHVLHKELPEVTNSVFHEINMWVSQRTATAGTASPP
How it was run: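 Three male rhesus monkeys (5–7 kg) were given ketamine 10 mg/kg i.m., then intubated and kept on 1–2% isoflurane, with a heating pad. After a 68Ge–68Ga transmission scan, a 120 min 3D list-mode emission scan began at i.v. radioligand injection (356 ± 50 MBq, 343 ± 68 GBq/μmol). Baseline data were analysed by Scatchard plot to give KD and Bmax in representative ROIs.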

## O=C(OC(C(F)(F)F)C(F)(F)F)N1CCN(Cc2cccc(Oc3ccccc3)c2)CC1 [JW642]
MAGL [1]; Hill's plot of occupancy versus plasma concentration, monkey M187
  EC50, plasma JW642 concentration inducing 50% occupancy of MAGL: 0.126 µg/mL and 0.1261 µg/mL
MAGL [1]; JW642 0.01 mg/kg i.v., Lassen's plot
  MAGL occupancy: 20%
MAGL [1]; JW642 0.3 mg/kg i.v., Lassen's plot, 0.3 mg/kg
  MAGL occupancy: 94% and 93%

## Cc1ccnc([18F])c1-c1cccc(N2C[C@H](N3CCN(C(=O)c4nccs4)CC3)CC2=O)c1 [[^18F]T-401, (4R)-1-{3-[2-[^18F]fluoro-4-methylpyridin-3-yl]phenyl}-4-[4-(1,3-thiazol-2-ylcarbonyl)piperazin-1-yl]pyrrolidin-2-one]
MAGL [1]; Lassen's plot, averaged x-intercept of regression lines, monkey brain
  non-displaceable distribution volume (VND): 0.69 mL/cm^3
MAGL [1]; pons
  VND as portion of VT: 14.6%
MAGL [2]; CB
  VT mean: 7.17 mL/cm^3
MAGL [2]; FCX
  VT mean: 11.7 mL/cm^3
MAGL [2]; HIP
  VT mean: 5.95 mL/cm^3
MAGL [2]; OCC
  VT: 11.89 mL/cm^3
  VT mean: 9.96 mL/cm^3
MAGL [2]; Pons
  VT mean: 4.73 mL/cm^3
MAGL [2]; STR
  VT: 12.51 mL/cm^3
  VT mean: 9.05 mL/cm^3
MAGL [2]; THA
  VT mean: 6.36 mL/cm^3
MAGL [2]; monkey brain
  time of peak brain uptake after injection: 5 to 15 min
MAGL [2]; printed as striatum
  mean VT, upper end of range: 11.7 mL/cm^3
[3]
  parent fraction in arterial plasma: approximately 30%
MAGL [4]; FCX
  Kd: 4.18 nM
MAGL [4]; HIP
  Kd: 1.09 nM
